In publication PMC4076525 (The Journal of General Physiology, 2014):
Residue numbers refer to the chain shown, from its start. Names may count otherwise.

What was measured:
FepA = biological target: T1, FepA (Escherichia coli, UniProt P05825); details: ref Newton et al., 1999; Annamalai et al., 2004; cited from earlier work
T1 sequence (P05825 23-746): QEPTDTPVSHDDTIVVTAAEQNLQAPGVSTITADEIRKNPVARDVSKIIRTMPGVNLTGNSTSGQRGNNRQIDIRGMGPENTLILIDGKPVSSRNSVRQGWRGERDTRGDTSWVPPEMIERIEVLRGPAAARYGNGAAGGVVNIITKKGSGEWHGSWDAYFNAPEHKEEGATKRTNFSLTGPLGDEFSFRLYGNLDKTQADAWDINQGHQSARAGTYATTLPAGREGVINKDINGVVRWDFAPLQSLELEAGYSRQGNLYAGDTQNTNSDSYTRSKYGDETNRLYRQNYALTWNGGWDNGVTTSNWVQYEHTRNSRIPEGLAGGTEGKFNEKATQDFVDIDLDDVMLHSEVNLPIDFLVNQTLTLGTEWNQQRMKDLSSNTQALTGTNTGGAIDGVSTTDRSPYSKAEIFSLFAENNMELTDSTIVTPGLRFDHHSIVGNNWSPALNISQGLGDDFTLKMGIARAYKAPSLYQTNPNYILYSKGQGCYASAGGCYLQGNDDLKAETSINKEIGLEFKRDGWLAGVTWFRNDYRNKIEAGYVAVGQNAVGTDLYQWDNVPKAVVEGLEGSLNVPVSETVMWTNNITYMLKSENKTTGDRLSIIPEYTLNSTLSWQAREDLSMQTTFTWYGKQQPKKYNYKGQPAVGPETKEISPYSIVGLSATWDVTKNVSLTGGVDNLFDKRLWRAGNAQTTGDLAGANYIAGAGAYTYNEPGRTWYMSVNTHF

[1] = Extent of FeEnt-induced quenching of FM fluorescence in live cells; type: cell-based, Escherichia coli; details: 10 nM FeEnt, 2.5 × 10^7 cells/ml, FM-labeled mutants
Method in brief: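 Hosts were tonB+ ΔfepA or ΔtonB ΔfepA E. coli expressing plasmid-borne Cys-substituted FepA, grown in iron-deficient MOPS medium to late log. 10^10 cells were labeled with 5 µM fluorescein-5-maleimide in 50 mM Na2HPO4, 0.9% NaCl, pH 6.5, for 5 min at 37°C. Labeling was quenched with β-mercaptoethanol, and cells were resuspended in PBS with 0.4% glucose. FeEnt was added to 2.5 × 10^7 cells in 3 ml, stirred at 2°C, with emission read at 520 nm.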

[2] = Fluorescence recovery after FeEnt quenching; type: cell-based, Escherichia coli; details: after FM modification
59FeEnt transport = type: cell-based, Escherichia coli; details: for 59FeEnt transport rate compared with wild-type FepA: before fluoresceination; for Vmax fold lower after fluoresceination: 59FeEnt uptake; for Transport rate relative to wild-type FepA: FM-modified, TonB-dependent uptake
Method in brief: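 Cultures were grown in LB with antibiotics, then in iron-deficient MOPS medium to 10^9 cells/ml. Cells were assayed before and after labeling with 5 µM fluorescein-5-maleimide (pH 6.5 phosphate/NaCl buffer, 5 min, 37°C, β-mercaptoethanol stop). Uptake was measured in MOPS medium with 0.4% glucose at 37°C in 10-ml volumes. KM and Vmax came from an enzyme-kinetics equation fit per sample.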

[3] = 59FeEnt binding by cells expressing FepA Cys substitution mutants; design: species or system Escherichia coli; details: read-out: Binding >FM Kd, after modification with FM
Method in brief: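 Cells were grown overnight at 37°C in LB with streptomycin (100 µg/ml) and chloramphenicol (20 µg/ml). They were subcultured 1% into iron-deficient MOPS medium and grown 5.5–6 h to 10^9 cells/ml, then labeled with 5 µM fluorescein-5-maleimide at pH 6.5 for 5 min at 37°C. Reactions were stopped with 100 mM β-mercaptoethanol. Binding ran at 0°C in 10-ml volumes, and Kd and capacity came from a bound-versus-total fit.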

[4] = Rapid-mixing stopped-flow FM quenching during FeEnt binding, live bacteria; design: species or system Escherichia coli; details: live bacteria expressing FepAT216C-FM
Method in brief: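 Live, highly fluorescein-maleimide-labeled bacteria expressing the Cys-substituted FepA were rapid-mixed with FeEnt in a stopped-flow chamber, with emission quenching recorded at 520 nm. Rate constants, with standard errors, came from exponential decay fits (A(t) = A0e^−kt + offset). Half-times were calculated as −ln 0.5/k.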

[5] = Rapid-mixing stopped-flow FM quenching during FeEnt binding, OM fragments; design: species or system Escherichia coli; details: biphasic decay

**Q.** With `O=C(N[C@H]1COC(=O)[C@@H](NC(=O)c2cccc([O-])c2[O-])COC(=O)[C@@H](NC(=O)c2cccc([O-])c2[O-])COC1=O)c1cccc([O-])c1[O-].[Fe+3]` [FeEnt, ferric enterobactin] as the molecule, how does the FeEnt turnover number (FepA) read?
**A.** ~0.03 s⁻¹

B1: S275C: E. coli FepA with Cys substitution at S275, surface loop 3 (protein, UniProt P05825 23-746, looked up, variant S275C)
Ferrienterobactin receptor: T1 sequence (P05825 23-746) with S275C
**Q.** With B1 as the molecule, how does the “Quenching of FM emissions by FeEnt binding” value (“Quenching of FM emissions” below) [1] read?
**A.** unaffected by FeEnt

B2: A383C (protein, UniProt P05825 23-746, looked up, variant A383C)
Ferrienterobactin receptor: T1 sequence (P05825 23-746) with A383C
**Q.** Which results are given for B2?
**A.** Increase of fluorescence recovery time compared with S271C-FM [2]: 10 fold; 59FeEnt transport rate compared with wild-type FepA (59FeEnt transport): about half that rate

B3: S490C (protein, UniProt P05825 23-746, looked up, variant S490C)
Ferrienterobactin receptor: T1 sequence (P05825 23-746) with S490C
**Q.** With B3 as the molecule, how does the “Increase of fluorescence recovery time compared with S271C-FM” value [2] read?
**A.** 10 fold

**Q.** And the “59FeEnt transport rate compared with wild-type FepA” value (59FeEnt transport)?
**A.** about half that rate

B4: fepA+: wild-type E. coli FepA, outer membrane ferric enterobactin transporter, expressed from pHSG575 plasmid (protein, UniProt P05825 23-746, looked up)
Ferrienterobactin receptor: T1 sequence (P05825 23-746)
**Q.** Which “Transport <FM Vmax” value (59FeEnt transport; 59FeEnt, 37°C, before modification with FM, listed as wild-type FepA) does the source give for B4 here?
**A.** ~100 pMol/min/10^9 cells

B5: A322C (protein, UniProt P05825 23-746, looked up, variant A322C)
Ferrienterobactin receptor: T1 sequence (P05825 23-746) with A322C
**Q.** With B5 as the molecule, how does the “59FeEnt transport rate compared with wild-type FepA” value (59FeEnt transport) read?
**A.** about half that rate

B6: S490C-FM: FepA S490C labeled with fluorescein-5-maleimide (FM) (conjugate, UniProt P05825 23-746, looked up, variant S490C)
Ferrienterobactin receptor: T1 sequence (P05825 23-746) with S490C
modifications: fluorescein-5-maleimide label
**Q.** For B6, which Kd [3] is on record?
**A.** 90 nM

**Q.** What about the “Quenching of FM emissions” value [1] of the same molecule?
**A.** 30%

**Q.** And the “Vmax fold lower after fluoresceination” value (59FeEnt transport)?
**A.** 3–10 fold

**Q.** What about the Km (59FeEnt transport; read-out: Transport >FM KM, 59FeEnt, 37°C, after modification with FM) of the same molecule?
**A.** 0.057 µM

B7: A322C-FM: FepA A322C labeled with fluorescein-5-maleimide (FM) (conjugate, UniProt P05825 23-746, looked up, variant A322C)
Ferrienterobactin receptor: T1 sequence (P05825 23-746) with A322C
modifications: fluorescein-5-maleimide label
**Q.** For B7, which “Quenching of FM emissions” value [1] is on record?
**A.** similarly quenched

**Q.** What about the “Vmax fold lower after fluoresceination” value (59FeEnt transport) of the same molecule?
**A.** 3–10 fold

B8: A383C-FM: FepA A383C labeled with fluorescein-5-maleimide (FM) (conjugate, UniProt P05825 23-746, looked up, variant A383C)
Ferrienterobactin receptor: T1 sequence (P05825 23-746) with A383C
modifications: fluorescein-5-maleimide label
**Q.** Which “Vmax fold lower after fluoresceination” value (59FeEnt transport) does the source give for B8 here?
**A.** 3–10 fold

B9: T550C-FM: FepA T550C labeled with fluorescein-5-maleimide (FM) (conjugate, UniProt P05825 23-746, looked up, variant T550C)
Ferrienterobactin receptor: T1 sequence (P05825 23-746) with T550C
modifications: fluorescein-5-maleimide label
**Q.** For B9, which “Vmax fold lower after fluoresceination” value (59FeEnt transport) is on record?
**A.** 3–10 fold

B10: T550C (protein, UniProt P05825 23-746, looked up, variant T550C)
Ferrienterobactin receptor: T1 sequence (P05825 23-746) with T550C
**Q.** With B10 as the molecule, how does the “Increase of fluorescence recovery time compared with S271C-FM” value [2] read?
**A.** 10 fold

B11: A698C (protein, UniProt P05825 23-746, looked up, variant A698C)
Ferrienterobactin receptor: T1 sequence (P05825 23-746) with A698C
**Q.** Which “Quenching of FM emissions” value [1] does the source give for B11 here?
**A.** > 60%

B12: T216C (protein, UniProt P05825 23-746, looked up, variant T216C)
Ferrienterobactin receptor: T1 sequence (P05825 23-746) with T216C
**Q.** For B12, which “Quenching of FM emissions” value [1] is on record?
**A.** > 60%

**Q.** What about the “k (SE), rate of FM quenching” value [4] of the same molecule?
**A.** 1.08 (0.08) s^−1

B13: S271C-FM (conjugate, UniProt P05825 23-746, looked up, variant S271C)
Ferrienterobactin receptor: T1 sequence (P05825 23-746) with S271C
modifications: fluorescein-5-maleimide label
**Q.** Which “Transport rate relative to wild-type FepA” value (59FeEnt transport) does the source give for B13 here?
**A.** 65%

B14: A698C-FM: FepA A698C labeled with fluorescein-5-maleimide (FM) (conjugate, UniProt P05825 23-746, looked up, variant A698C)
Ferrienterobactin receptor: T1 sequence (P05825 23-746) with A698C
modifications: fluorescein-5-maleimide label
**Q.** Which “Transport rate relative to wild-type FepA” value (59FeEnt transport) does the source give for B14 here?
**A.** 90%

B15: S271C (protein, UniProt P05825 23-746, looked up, variant S271C)
Ferrienterobactin receptor: T1 sequence (P05825 23-746) with S271C
**Q.** With B15 as the molecule, how does the “k (SE), second kinetic phase” value [5] read?
**A.** 0.31 (0.04) s^−1
